Results taken from ChEMBL document CHEMBL4808175 (J Med Chem, 2021).

Experiments:
Homo sapiens = species: Homo sapiens; test: Selectivity ratio of IC50 for recombinant GST-tagged full length PDE11A4 (unknown origin) expressed in baculovirus infected Sf9 insect cells to IC50 for recombinant full length GST-tagged PDE5A1 (unknown origin) expressed in baculovirus infected Sf9 insect cells using TAMRA-cGMP as substrate incubated for 1.5 hrs by IMAP-FP assay using TAMRA-cGMP as substrate incubated for 1.5 hrs by IMAP-FP assay
[1] = target: T1, cGMP-dependent 3',5'-cyclic phosphodiesterase (Homo sapiens, UniProt O00408); test: Inhibition of recombinant full length GST-tagged PDE2A (unknown origin) expressed in baculovirus infected Sf9 insect cells using TAMRA-cGMP as substrate incubated for 1.5 hrs by IMAP-FP assay
Summary of the method: (§1)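 PDE enzymes incubated with compound or vehicle and 50 nM TAMRA-cGMP or FAM-cAMP substrate for 1.5 h at 30 °C. Activity read by IMAP fluorescence polarization. IC50 from 10 concentrations, at least two replicates each, fitted by four-parameter logistic. Dose–response repeated at least twice; mean of at least two experiments.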

[2] = AUC (0 to 8 hrs) in C57BL/6N mouse at 150 mg/kg, po administered as single dose measured up to 8 hrs by LC-MS/MS analysis; assay type: ADME, organism-based; set-up: route oral, dose 150 mg/kg, time <=8; conditions: in vivo
[3] = Observed clearance in C57BL/6N mouse at 150 mg/kg, po administered as single dose measured up to 8 hrs by LC-MS/MS analysis; assay type: ADME, organism-based; conditions: in vivo
[4] = Toxicity in athymic nude-Foxn1nu mouse at 50 to 150 mg/kg, po bid for 28 days; assay type: organism-based; conditions: in vivo, 672 h, dose 50-150 mg/kg, time 28 day
Summary of the method: (§2)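 Female athymic nude-Foxn1nu mice, 8–9 weeks, 18–24 g, n=4 per group. Oral gavage at 50, 100 or 150 mg/kg twice daily, or vehicle, for 28 days. Formulation ethanol/water/Maalox (7:3:90, v/v/v). Toxicity signs monitored daily. Body weight recorded daily in week 1, then twice weekly, as percent change from starting weight.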

[5] = Elimination rate constant in C57BL/6N mouse at 150 mg/kg, po administered as single dose measured up to 8 hrs by LC-MS/MS analysis; assay type: ADME, organism-based; conditions: in vivo
[6] = target: T2, cAMP and cAMP-inhibited cGMP 3',5'-cyclic phosphodiesterase 10A (Homo sapiens, UniProt Q9Y233); test: Inhibition of recombinant GST-tagged full length PDE10A2 (unknown origin) expressed in baculovirus infected Sf9 insect cells using FAM-cAMP as substrate incubated for 1.5 hrs by IMAP-FP assay; summary of the method: as §1
[7] = target: T2, cAMP and cAMP-inhibited cGMP 3',5'-cyclic phosphodiesterase 10A; test: Inhibition of recombinant GST-tagged full length PDE10A2 (unknown origin) expressed in baculovirus infected Sf9 insect cells using TAMRA-cGMP as substrate incubated for 1.5 hrs by IMAP-FP assay; summary of the method: as §1
[8] = target: T1, cGMP-dependent 3',5'-cyclic phosphodiesterase; test: Inhibition of recombinant full length GST-tagged PDE2A (unknown origin) expressed in baculovirus infected Sf9 insect cells using FAM-cAMP as substrate incubated for 1.5 hrs by IMAP-FP assay; summary of the method: as §1
[9] = Protein binding in human plasma assessed as bound fraction by HPLC-MS/MS analysis; assay type: ADME, cell-free; conditions: read-out: PPB (converted)
Summary of the method: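 Human plasma spiked with compound at 10 μM, 1% DMSO final. Dialyzed against PBS pH 7.4 for 4 h at 37 °C. Both compartments diluted, acetonitrile-precipitated and quantified by HPLC-MS/MS. An undialyzed spiked control served for recovery; duplicates.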

[10] = target: cGMP-specific 3',5'-cyclic phosphodiesterase (Homo sapiens, UniProt O76074); test: Inhibition of recombinant 6His-tagged PDE5A1 catalytic domain (unknown origin) expressed in Escherichia coli using TAMRA-cGMP or FAM-cAMP as substrate incubated for 1.5 hrs by IMAP-FP assay
[11] = Toxicity in athymic nude-Foxn1nu mouse assessed as body weight loss at 50 to 150 mg/kg, po bid measured immediately relative to control; assay type: organism-based; conditions: in vivo, dose 50-150 mg/kg; summary of the method: as §2
[12] = target: Dual 3',5'-cyclic-AMP and -GMP phosphodiesterase 11A (Homo sapiens, UniProt Q9HCR9); test: Inhibition of recombinant GST-tagged full length PDE11A4 (unknown origin) expressed in baculovirus infected Sf9 insect cells using TAMRA-cGMP as substrate incubated for 1.5 hrs by IMAP-FP assay; summary of the method: as §1
[13] = Toxicity in athymic nude-Foxn1nu mouse assessed as drug tolerance at 50 to 150 mg/kg, po bid for 28 days; assay type: organism-based; conditions: in vivo, 672 h, dose 50-150 mg/kg, time 28 day; summary of the method: as §2

T2 sequence (Q9Y233 whole entry): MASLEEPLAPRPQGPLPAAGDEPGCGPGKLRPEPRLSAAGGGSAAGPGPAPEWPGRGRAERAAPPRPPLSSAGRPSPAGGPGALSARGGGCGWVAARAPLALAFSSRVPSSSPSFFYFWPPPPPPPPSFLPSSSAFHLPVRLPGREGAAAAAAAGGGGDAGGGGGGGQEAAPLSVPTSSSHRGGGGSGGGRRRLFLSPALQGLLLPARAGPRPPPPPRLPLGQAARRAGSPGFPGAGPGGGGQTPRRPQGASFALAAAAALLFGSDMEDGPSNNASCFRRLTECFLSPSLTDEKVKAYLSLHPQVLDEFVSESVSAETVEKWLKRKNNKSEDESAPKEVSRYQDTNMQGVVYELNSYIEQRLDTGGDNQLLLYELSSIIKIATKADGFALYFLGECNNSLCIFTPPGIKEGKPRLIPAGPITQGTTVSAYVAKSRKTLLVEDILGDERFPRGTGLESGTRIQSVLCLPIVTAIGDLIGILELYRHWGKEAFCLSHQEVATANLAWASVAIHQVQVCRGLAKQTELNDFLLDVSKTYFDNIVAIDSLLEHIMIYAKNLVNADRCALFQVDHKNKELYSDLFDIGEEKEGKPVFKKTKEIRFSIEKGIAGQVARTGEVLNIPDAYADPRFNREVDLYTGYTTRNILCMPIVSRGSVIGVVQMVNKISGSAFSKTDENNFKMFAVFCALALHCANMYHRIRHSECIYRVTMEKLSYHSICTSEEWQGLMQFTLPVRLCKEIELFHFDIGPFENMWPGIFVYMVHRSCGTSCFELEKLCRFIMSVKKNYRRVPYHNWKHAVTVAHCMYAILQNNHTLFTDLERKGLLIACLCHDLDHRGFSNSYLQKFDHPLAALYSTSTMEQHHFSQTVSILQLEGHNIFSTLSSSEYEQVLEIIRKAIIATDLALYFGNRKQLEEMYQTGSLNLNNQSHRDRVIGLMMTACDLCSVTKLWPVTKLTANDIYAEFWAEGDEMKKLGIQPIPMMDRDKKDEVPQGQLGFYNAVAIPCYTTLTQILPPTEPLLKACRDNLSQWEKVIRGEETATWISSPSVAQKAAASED
T1 sequence (O00408 whole entry): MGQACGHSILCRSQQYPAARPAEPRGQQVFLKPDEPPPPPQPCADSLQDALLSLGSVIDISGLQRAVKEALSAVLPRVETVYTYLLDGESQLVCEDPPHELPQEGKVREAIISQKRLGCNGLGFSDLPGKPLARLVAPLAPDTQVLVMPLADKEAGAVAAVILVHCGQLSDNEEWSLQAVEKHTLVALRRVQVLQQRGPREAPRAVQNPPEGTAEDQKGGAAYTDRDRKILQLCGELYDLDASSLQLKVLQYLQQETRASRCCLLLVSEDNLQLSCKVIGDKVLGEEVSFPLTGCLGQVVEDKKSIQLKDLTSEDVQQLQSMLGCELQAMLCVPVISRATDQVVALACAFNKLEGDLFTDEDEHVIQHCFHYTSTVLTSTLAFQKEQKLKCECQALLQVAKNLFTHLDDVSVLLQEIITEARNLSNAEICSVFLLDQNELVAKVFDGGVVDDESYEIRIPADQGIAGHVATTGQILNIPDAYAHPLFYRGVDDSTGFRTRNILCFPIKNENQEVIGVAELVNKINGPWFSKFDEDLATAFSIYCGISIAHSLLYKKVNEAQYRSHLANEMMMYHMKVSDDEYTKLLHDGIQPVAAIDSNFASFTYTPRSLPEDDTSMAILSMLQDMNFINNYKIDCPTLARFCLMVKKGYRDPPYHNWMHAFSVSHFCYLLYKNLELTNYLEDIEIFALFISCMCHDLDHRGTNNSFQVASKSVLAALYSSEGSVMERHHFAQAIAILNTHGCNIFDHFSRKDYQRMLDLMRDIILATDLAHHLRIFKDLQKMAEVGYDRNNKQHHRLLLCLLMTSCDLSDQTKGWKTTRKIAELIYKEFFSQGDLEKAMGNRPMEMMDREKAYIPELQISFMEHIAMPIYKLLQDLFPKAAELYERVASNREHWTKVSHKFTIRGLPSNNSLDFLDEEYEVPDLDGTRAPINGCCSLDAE
Dual 3',5'-cyclic-AMP and -GMP phosphodiesterase 11A, sequence (Q9HCR9 whole entry): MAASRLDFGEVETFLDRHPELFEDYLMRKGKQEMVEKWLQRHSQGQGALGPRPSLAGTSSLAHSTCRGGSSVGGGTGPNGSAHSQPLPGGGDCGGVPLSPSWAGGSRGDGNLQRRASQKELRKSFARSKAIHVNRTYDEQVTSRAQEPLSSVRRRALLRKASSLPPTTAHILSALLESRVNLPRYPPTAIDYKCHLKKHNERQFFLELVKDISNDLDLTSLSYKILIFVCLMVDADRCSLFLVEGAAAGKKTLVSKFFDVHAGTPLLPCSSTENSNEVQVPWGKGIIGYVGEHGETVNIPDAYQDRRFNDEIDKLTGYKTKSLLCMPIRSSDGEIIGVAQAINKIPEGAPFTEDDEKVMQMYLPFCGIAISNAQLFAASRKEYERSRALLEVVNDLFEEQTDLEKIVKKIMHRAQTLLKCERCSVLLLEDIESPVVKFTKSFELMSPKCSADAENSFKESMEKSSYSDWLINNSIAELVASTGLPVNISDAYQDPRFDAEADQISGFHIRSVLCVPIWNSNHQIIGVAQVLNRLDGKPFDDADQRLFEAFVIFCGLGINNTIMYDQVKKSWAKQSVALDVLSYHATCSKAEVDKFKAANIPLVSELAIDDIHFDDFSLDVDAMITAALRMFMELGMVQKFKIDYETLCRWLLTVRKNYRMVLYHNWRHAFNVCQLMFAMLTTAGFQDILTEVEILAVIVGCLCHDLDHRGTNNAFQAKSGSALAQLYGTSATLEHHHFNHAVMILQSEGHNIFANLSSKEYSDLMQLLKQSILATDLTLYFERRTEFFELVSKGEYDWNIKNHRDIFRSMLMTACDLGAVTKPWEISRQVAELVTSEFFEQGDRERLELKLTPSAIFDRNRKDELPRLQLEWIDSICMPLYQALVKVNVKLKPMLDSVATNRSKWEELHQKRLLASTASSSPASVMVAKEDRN

- IC50 [1]: > 10 µM
- AUC(0-t) [2]: 14100 ng·h/mL
- CL/F [3]: 3.09 mL/min
- k el at 8 h [5]: 8.33e-05 s⁻¹
- IC50 [6]: > 10 µM
- IC50 [7]: > 10 µM
- IC50 [8]: > 10 µM
- fraction unbound [9]: 0.02
- IC50 [10]: > 1 µM
- IC50 [12]: > 10 µM
SMILES: COc1c(F)cc(C2CC(C(C)(C)C)=NN2c2ccc(C(=O)N3CCN(C)CC3)cc2)cc1F (centres undefined)
- Ratio IC50 (Homo sapiens): > 10000
- Activity [4]: Non-Toxic
- Activity [11]: < 5%
- Activity [13]: Non-Toxic
